≈ marks a conversion by molar mass, not a printed value.
Key:
[1] = molecular target: Protein smoothened (Mus musculus, UniProt P56726); experiment: Inhibition of Smo in mouse C3H10T1/2 cells using human recombinant SHH assessed as effect on SMO/SHH transient transcriptional activation after 20 hrs by Gli-luciferase reporter assay; format: cell-based, C3H 10T1/2
[2] = molecular target: Protein smoothened (Mus musculus) (UniProt P56726); experiment: Potency ratio, ratio of IC50 for compound to IC50 for compound 1 in mouse C3H10T1/2 cells by SMO/SHH transient transcriptional activation based Gli-luciferase reporter assay; format: cell-based; conditions: C3H 10T1/2
[3] = Aqueous solubility of the compound; format: physicochemical; conditions: buffer
[4] = Chemical solubility of the compound in PBS at pH 6.5; format: physicochemical
[5] = Chemical solubility of the compound in SGN at pH 1.2; format: physicochemical
[6] = Plasma clearance in rat at 2 mg/kg, iv dosed in 20% PEG400/80% H2O; format: ADME, organism-based; parameters: dose 2 mg/kg, route intravenous
Procedure, shortened: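 Single IV dose of 2 mg/kg formulated in 20% PEG400/80% H2O. Plasma clearance was determined.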

[7] = Oral bioavailability in rat at 5 mg/kg dosed in 0.5% methylcellulose in water; format: ADME, organism-based; conditions: in vivo
Procedure, shortened: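 Oral dosing at 5 mg/kg, formulated in 0.5% methylcellulose in water.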

[8] = Apparent permeability of the compound across apical to basolateral side in human Caco2 cells; format: ADME, cell-based; conditions: Caco-2
[9] = Apparent permeability of the compound across basolateral to apical side in human Caco2 cells; format: ADME, cell-based; conditions: Caco-2
[10] = Plasma clearance in dog; format: ADME, organism-based, Canis lupus familiaris
[11] = Oral bioavailability in dog at 5 mg/kg; format: ADME, organism-based, Canis lupus familiaris; conditions: in vivo
[12] = Fraction absorbed in dog at 5 mg/kg, po; format: ADME, organism-based, Canis lupus familiaris; parameters: dose 5 mg/kg, route oral; conditions: in vivo
[13] = Drug excretion in rat bile at 2 mg/kg, iv; format: ADME, organism-based; parameters: dose 2 mg/kg, route intravenous; conditions: read-out: Drug excretion
[14] = Drug excretion in rat urine at 2 mg/kg, iv; format: ADME, organism-based; parameters: dose 2 mg/kg, route intravenous; conditions: read-out: Drug excretion
[15] = Lipophilicity, log D of the compound; format: physicochemical; conditions: octanol/water
[16] = Fraction unbound in rat liver microsomes; format: ADME, Microsome
[17] = Fraction unbound in dog liver microsomes; format: ADME, Canis lupus familiaris, Microsome
[18] = Fraction unbound in human liver microsomes; format: ADME, Microsome
[19] = molecular target: T1, Cytochrome P450 1A2 (Homo sapiens, UniProt P05177); experiment: Inhibition of CYP1A2; format: ADME
T1 sequence (P05177 whole entry): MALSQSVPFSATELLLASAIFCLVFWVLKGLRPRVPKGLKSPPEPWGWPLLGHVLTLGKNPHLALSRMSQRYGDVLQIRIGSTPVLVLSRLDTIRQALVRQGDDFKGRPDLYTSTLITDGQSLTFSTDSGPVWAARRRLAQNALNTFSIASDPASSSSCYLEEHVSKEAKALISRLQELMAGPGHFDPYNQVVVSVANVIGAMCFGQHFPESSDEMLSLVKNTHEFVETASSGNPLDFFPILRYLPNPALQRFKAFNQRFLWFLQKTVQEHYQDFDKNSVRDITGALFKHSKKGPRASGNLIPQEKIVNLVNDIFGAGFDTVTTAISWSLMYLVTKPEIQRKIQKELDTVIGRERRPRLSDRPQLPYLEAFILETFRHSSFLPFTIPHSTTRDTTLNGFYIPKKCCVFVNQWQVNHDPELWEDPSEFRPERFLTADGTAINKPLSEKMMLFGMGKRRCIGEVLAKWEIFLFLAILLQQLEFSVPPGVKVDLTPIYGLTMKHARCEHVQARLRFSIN

[20] = molecular target: T2, Cytochrome P450 2C8 (Homo sapiens, UniProt P10632); experiment: Inhibition of CYP2C8; format: ADME
T2 sequence (P10632 whole entry): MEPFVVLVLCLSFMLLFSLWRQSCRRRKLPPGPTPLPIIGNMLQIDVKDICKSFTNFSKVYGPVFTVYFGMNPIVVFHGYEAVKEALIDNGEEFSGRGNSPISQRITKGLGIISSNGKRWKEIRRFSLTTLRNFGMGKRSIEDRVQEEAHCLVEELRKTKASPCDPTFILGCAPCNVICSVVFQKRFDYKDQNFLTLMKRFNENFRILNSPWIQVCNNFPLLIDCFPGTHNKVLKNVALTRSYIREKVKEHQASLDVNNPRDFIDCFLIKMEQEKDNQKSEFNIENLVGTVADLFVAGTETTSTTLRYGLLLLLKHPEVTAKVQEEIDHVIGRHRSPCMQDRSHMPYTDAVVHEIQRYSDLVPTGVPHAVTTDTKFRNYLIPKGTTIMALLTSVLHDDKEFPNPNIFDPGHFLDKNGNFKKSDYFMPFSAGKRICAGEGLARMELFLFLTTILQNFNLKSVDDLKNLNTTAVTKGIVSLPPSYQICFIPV

[21] = molecular target: Cytochrome P450 2C9 (Homo sapiens, UniProt P11712); experiment: Inhibition of CYP2C9; format: ADME
[22] = molecular target: Cytochrome P450 2C19 (Homo sapiens, UniProt P33261); experiment: Inhibition of CYP2C19; format: ADME
[23] = molecular target: Cytochrome P450 2D6 (Homo sapiens, UniProt P10635); experiment: Inhibition of CYP2D6; format: ADME
[24] = molecular target: Cytochrome P450 3A4 (Homo sapiens, UniProt P08684); experiment: Inhibition of CYP3A4; format: ADME
[25] = Dissociation constant, pKa of the compound; format: physicochemical
[26] = Percentage unbound in rat plasma; format: ADME, cell-free
[27] = Percentage unbound in dog plasma; format: ADME, cell-free, Canis lupus familiaris
[28] = Percentage unbound in human plasma; format: ADME, cell-free
[29] = test system: Salmonella typhimurium; experiment: Induction of genotoxicity in Salmonella typhimurium by Ames test; format: toxicity, organism-based; conditions: salmonella enterica subsp. enterica serovar typhimurium
[30] = Induction of genotoxicity in micronucleus by micronucleus test
[31] = Volume of distribution at steady state in rat at 1 mg/kg, iv and 1 mg/kg, po; format: ADME, organism-based; conditions: in vivo, read-out: Vdss
Procedure, shortened: (§1)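 Rats received 1 mg/kg IV as a solution in 10% EtOH/20% PEG400/70% PBS. A separate group received 1 mg/kg orally in methylcellulose in water.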

[32] = Half life in rat at 1 mg/kg, iv and 1 mg/kg, po; format: ADME, organism-based; conditions: in vivo; procedure, shortened: as §1
[33] = Volume of distribution at steady state in dog at 0.5 mg/kg, iv and 3 mg/kg, po; format: ADME, organism-based, Canis lupus familiaris; conditions: in vivo, read-out: Vdss
Procedure, shortened: (§2)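 In dogs, the IV dose was 0.5 mg/kg in solution in 10% EtOH/20% PEG400/70% PBS. The oral dose was 3 mg/kg in methylcellulose in water.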

[34] = Half life in dog at 0.5 mg/kg, iv and 3 mg/kg, po; format: ADME, organism-based, Canis lupus familiaris; conditions: in vivo; procedure, shortened: as §2
[35] = Clearance in dog at 0.5 mg/kg, iv and 3 mg/kg, po; format: ADME, organism-based, Canis lupus familiaris; conditions: in vivo; procedure, shortened: as §2
[36] = Oral bioavailability in dog at 3 mg/kg; format: ADME, organism-based, Canis lupus familiaris; conditions: in vivo; procedure, shortened: as §2
[37] = Clearance in rat at 1 mg/kg, iv and 1 mg/kg, po; format: ADME, organism-based; conditions: in vivo; procedure, shortened: as §1
[38] = Oral bioavailability in rat at 1 mg/kg; format: ADME, organism-based; conditions: in vivo; procedure, shortened: as §1
[39] = Intrinsic clearance in rat microsomes; format: ADME, Microsome
[40] = Intrinsic clearance in dog microsomes; format: ADME, Canis lupus familiaris, Microsome
[41] = Intrinsic clearance in human microsomes; format: ADME, Microsome
[42] = Free intrinsic clearance in human microsomes; format: ADME, Microsome

Protein smoothened (Mus musculus), sequence (P56726 whole entry): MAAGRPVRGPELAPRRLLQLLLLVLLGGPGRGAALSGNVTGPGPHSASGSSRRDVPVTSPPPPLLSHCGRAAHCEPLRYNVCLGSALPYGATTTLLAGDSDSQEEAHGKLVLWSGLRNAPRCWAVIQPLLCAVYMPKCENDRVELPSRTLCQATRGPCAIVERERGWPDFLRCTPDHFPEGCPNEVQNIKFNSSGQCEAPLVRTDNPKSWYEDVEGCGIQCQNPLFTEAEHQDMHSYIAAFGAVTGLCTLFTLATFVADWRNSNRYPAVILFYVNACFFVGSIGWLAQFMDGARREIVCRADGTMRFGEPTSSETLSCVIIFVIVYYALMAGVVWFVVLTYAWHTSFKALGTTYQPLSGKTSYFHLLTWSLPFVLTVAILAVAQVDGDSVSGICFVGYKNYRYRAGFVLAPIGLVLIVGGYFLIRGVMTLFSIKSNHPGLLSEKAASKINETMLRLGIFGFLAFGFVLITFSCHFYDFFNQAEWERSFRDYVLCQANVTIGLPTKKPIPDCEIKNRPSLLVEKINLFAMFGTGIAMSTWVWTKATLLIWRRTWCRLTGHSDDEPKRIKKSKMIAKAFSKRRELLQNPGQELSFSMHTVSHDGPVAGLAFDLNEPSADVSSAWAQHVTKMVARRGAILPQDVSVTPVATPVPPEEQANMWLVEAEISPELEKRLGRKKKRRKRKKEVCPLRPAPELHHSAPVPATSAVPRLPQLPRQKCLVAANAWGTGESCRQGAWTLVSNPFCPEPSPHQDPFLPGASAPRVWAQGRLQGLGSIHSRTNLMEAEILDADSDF
Protein smoothened, sequence (P56726 whole entry): as above
Cytochrome P450 2C9, sequence (P11712 whole entry): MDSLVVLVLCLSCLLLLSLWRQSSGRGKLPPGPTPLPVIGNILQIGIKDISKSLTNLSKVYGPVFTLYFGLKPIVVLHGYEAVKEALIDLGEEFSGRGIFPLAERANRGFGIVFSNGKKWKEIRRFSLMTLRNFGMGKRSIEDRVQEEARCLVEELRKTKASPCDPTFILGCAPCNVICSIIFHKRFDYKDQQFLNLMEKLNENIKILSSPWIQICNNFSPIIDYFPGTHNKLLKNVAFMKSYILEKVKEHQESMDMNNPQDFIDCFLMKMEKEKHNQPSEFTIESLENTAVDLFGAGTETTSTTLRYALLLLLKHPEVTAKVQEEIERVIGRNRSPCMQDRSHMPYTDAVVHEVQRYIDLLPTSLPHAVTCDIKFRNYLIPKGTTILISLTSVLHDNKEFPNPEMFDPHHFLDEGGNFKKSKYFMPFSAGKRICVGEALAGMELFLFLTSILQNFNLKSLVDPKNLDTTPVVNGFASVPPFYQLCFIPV
Cytochrome P450 2D6, sequence (P10635 whole entry): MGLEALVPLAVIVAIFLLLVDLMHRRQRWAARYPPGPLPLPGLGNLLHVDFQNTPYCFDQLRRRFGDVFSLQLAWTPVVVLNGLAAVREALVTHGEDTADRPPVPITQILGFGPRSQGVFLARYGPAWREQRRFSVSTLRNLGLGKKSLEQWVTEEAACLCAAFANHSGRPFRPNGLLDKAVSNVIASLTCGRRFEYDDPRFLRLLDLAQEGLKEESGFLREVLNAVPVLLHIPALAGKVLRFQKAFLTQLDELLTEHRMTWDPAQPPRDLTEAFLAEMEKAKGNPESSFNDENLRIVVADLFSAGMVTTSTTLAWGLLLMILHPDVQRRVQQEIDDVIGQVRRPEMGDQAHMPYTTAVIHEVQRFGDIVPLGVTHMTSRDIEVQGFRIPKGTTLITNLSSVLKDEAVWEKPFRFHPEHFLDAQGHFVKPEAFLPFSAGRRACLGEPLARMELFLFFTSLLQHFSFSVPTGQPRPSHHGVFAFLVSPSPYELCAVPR
Cytochrome P450 3A4, sequence (P08684 whole entry): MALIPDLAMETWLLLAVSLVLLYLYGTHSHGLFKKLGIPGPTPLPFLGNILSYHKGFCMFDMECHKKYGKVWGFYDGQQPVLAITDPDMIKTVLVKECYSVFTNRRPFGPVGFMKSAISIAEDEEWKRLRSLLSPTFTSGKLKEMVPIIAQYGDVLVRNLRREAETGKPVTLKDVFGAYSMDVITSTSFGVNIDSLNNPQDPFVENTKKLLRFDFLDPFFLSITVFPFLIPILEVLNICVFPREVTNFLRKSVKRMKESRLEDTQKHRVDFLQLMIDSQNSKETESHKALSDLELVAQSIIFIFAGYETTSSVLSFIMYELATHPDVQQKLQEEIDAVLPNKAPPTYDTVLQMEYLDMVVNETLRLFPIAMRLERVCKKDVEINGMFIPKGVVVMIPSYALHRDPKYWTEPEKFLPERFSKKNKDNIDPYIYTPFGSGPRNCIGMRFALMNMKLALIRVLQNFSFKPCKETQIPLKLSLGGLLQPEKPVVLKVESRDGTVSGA
Cytochrome P450 2C19, sequence (P33261 whole entry): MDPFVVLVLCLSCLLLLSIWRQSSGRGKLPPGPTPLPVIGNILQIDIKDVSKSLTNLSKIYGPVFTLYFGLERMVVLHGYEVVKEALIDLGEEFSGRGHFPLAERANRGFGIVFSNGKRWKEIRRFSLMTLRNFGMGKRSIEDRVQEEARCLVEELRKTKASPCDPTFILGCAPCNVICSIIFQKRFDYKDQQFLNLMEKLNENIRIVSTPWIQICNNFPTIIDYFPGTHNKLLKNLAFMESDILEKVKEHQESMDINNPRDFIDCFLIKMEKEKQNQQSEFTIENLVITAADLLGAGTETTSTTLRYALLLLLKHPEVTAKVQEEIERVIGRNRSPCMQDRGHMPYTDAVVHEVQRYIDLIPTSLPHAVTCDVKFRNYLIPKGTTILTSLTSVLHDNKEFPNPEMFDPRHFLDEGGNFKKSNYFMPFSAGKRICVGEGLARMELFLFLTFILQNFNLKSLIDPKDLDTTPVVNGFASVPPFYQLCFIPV

COc1ccc(NC(=O)N[C@@H]2CCN(C)[C@@H](c3nc4ccccc4[nH]3)C2)cc1
IC50 [1]: 35 nM
Ratio IC50 [2]: > 50

CN1CC[C@@H](NC(=O)Nc2ccc(Cl)cc2)C[C@@H]1c1nc2ccccc2[nH]1
IC50 [1]: 20 nM
Ratio IC50 [2]: > 50

CN1CC[C@@H](NC(=O)Nc2ccc3c(c2)OCCO3)C[C@@H]1c1nc2ccccc2[nH]1
IC50 [1]: 45 nM
Ratio IC50 [2]: > 50

CN1CC[C@@H](NC(=O)Nc2ccc(C#N)cc2)C[C@@H]1c1nc2ccccc2[nH]1.Cl.O
solubility [3]: 20 µg/mL
solubility [4]: 1150 µg/mL
solubility [5]: > 69000 µg/mL

CN1CC[C@@H](NC(=O)Nc2cccnc2)C[C@@H]1c1nc2ccccc2[nH]1
IC50 [1]: 191 nM
Ratio IC50 [2]: > 50

O=C(N[C@@H]1CCC[C@H](c2nc3ccccc3[nH]2)C1)c1ccc2c(c1)OCCO2
IC50 [1]: 88 nM
solubility [3]: 37 µg/mL (≈ 98 µM)
clearance [6]: 33 mL/min/kg
bioavailability [7]: 4%
Papp A→B [8]: 85 ×10⁻⁶ cm/s
Papp B→A [9]: 65 ×10⁻⁶ cm/s
Ratio IC50 [2]: 18

CN1CC[C@@H](NC(=O)c2ccc3c(c2)OCCO3)C[C@@H]1c1nc2ccccc2[nH]1
IC50 [1]: 43 nM
clearance [6]: > 70 mL/min/kg
clearance [10]: 18 mL/min/kg
bioavailability [11]: 33%
Fa [12]: > 50%
dose excreted [13]: < 5%
dose excreted [14]: < 5%
Ratio IC50 [2]: 9

CN1CC[C@@H](NC(=O)Nc2ccccc2)C[C@@H]1c1nc2ccccc2[nH]1
IC50 [1]: 103 nM
Ratio IC50 [2]: > 50

CN1CC[C@@H](NC(=O)Nc2ccc(C#N)cc2)C[C@@H]1c1nc2ccccc2[nH]1 [GLASDEGIB]
IC50 [1]: 5 nM
logD [15]: 2.48
fraction unbound [16]: 0.57
fraction unbound [17]: 0.54
fraction unbound [18]: 0.61
IC50 [19]: > 30000 nM
IC50 [20]: > 30000 nM
IC50 [21]: > 30000 nM
IC50 [22]: > 30000 nM
IC50 [23]: > 30000 nM
IC50 [24]: > 30000 nM
pKa [25]: 6
fraction unbound [26]: 0.109
fraction unbound [27]: 0.141
fraction unbound [28]: 0.091
Papp A→B [8]: 5.98 ×10⁻⁶ cm/s
Papp B→A [9]: 15.6 ×10⁻⁶ cm/s
Activity [29]: Non-toxic
Activity [30]: Non-toxic
Vd [31]: 4.8 L/kg
half-life [32]: 1.4 h
Vd [33]: 4.3 L/kg
half-life [34]: 2.9 h
clearance [35]: 3.9 mL/min/kg
bioavailability [36]: 68%
clearance [37]: 31 mL/min/kg
bioavailability [38]: 33%
CLint scaled [39]: 67 mL/min/kg
CLint scaled [40]: < 14 mL/min/kg
CLint scaled [41]: 6.3 mL/min/kg

CN1CC[C@@H](NC(=O)Nc2ccc(C#N)cc2)C[C@@H]1c1nc2ccccc2[nH]1
Ratio IC50 [2]: > 50

CN1CC[C@@H](NC(=O)Nc2ccc(C(F)(F)F)cc2)C[C@@H]1c1nc2ccccc2[nH]1
IC50 [1]: 5 nM
Ratio IC50 [2]: > 50

CN1CC[C@@H](NC(=O)Nc2cccc(C#N)c2)C[C@@H]1c1nc2ccccc2[nH]1
IC50 [1]: 72 nM
Ratio IC50 [2]: > 50

O=C(Nc1cccc(-c2nc3ccccc3[nH]2)c1)c1ccc2c(c1)OCCO2
IC50 [1]: 5 nM
CL free [42]: 0.314 mL/min/kg
solubility [3]: 0.1 µg/mL (≈ 0.269 µM)
clearance [6]: 25 mL/min/kg
fraction unbound [26]: < 0.01
fraction unbound [27]: < 0.01
fraction unbound [28]: < 0.01

Reference: ChEMBL document CHEMBL2040751, “Discovery of PF-04449913, a Potent and Orally Bioavailable Inhibitor of Smoothened” (ACS Med Chem Lett, 2012)
